{"data": "Published values from different studies", "organism": "Staphylococcus aureus", "effect on": "microbial growth", "note": "Protocols differ between the studies behind these lines."}
{"Compound": "CN[C@H](CC(C)C)C(=O)N[C@H]1C(=O)N[C@@H](CC(N)=O)C(=O)N[C@H]2C(=O)N[C@H]3C(=O)N[C@H](C(=O)N[C@H](C(=O)O)c4cc(O)cc(O)c4-c4cc3ccc4O)[C@H](O)c3ccc(c(Cl)c3)Oc3cc2cc(c3O[C@@H]2O[C@H](CO)[C@@H](O)[C@H](O)[C@H]2O[C@H]2C[C@](C)(N)[C@H](O)[C@H](C)O2)Oc2ccc(cc2Cl)[C@H]1O", "test system": "VRSA", "setting": "drug-resistant strain", "MIC": "> 16 µg/mL"}
{"Compound": "CN[C@H](CC(C)C)C(=O)N[C@H]1C(=O)N[C@@H](CC(N)=O)C(=O)N[C@H]2C(=O)N[C@H]3C(=O)N[C@H](C(=O)N[C@H](C(=O)O)c4cc(O)cc(O)c4-c4cc3ccc4O)[C@H](O)c3ccc(c(Cl)c3)Oc3cc2cc(c3O[C@@H]2O[C@H](CO)[C@@H](O)[C@H](O)[C@H]2O[C@H]2C[C@](C)(N)[C@H](O)[C@H](C)O2)Oc2ccc(cc2Cl)[C@H]1O", "test system": "ATCC33591", "setting": "drug-resistant strain", "MIC": "1.56 µg/mL"}
{"Compound": "CN(C)[C@@H]1C(O)=C(C(N)=O)C(=O)[C@@]2(O)C(O)=C3C(=O)c4c(O)cccc4[C@@](C)(O)[C@H]3C[C@@H]12", "test system": "USA300", "MIC": "256 µg/mL"}
{"Compound": "CN[C@H](CC(C)C)C(=O)N[C@H]1C(=O)N[C@@H](CC(N)=O)C(=O)N[C@H]2C(=O)N[C@H]3C(=O)N[C@H](C(=O)N[C@H](C(=O)O)c4cc(O)cc(O)c4-c4cc3ccc4O)[C@H](O)c3ccc(c(Cl)c3)Oc3cc2cc(c3O[C@@H]2O[C@H](CO)[C@@H](O)[C@H](O)[C@H]2O[C@H]2C[C@](C)(N)[C@H](O)[C@H](C)O2)Oc2ccc(cc2Cl)[C@H]1O", "assay": "broth dilution", "test system": "ATCCBAA44", "setting": "drug-resistant strain", "MIC": "1 µg/mL"}
{"Compound": "CC(=O)Nc1c2sscc-2[nH]c1=O", "test system": "MRSA", "setting": "drug-resistant strain", "MIC": "2.5 µM"}
{"Compound": "CO[C@H]1[C@H](O[C@H]([C@H]2O[C@@H](n3ccc(=O)[nH]c3=O)[C@H](O)[C@@H]2O)[C@H](NCCCNC(=O)[C@@H](NC(=O)[C@@H](NC(=O)N[C@H](C(=O)O)C(C)C)[C@@H]2CCN=C(N)N2)[C@@H](OC(=O)CCCCCCC(C)C)C(C)C)C(=O)O)O[C@H](CN)[C@H]1O", "test system": "NEWMAN", "MIC": "> 32 µg/mL"}
{"Compound": "C[C@H]1COc2c(N3CCN(C)CC3)c(F)cc3c(=O)c(C(=O)O)cn1c23", "assay": "broth dilution", "test system": "ATCC29213", "MIC": "0.125 µg/mL"}
{"Compound": "COc1cccc(OC)c1C(=O)N[C@@H]1C(=O)N2[C@@H]1SC(C)(C)[C@@H]2C(=O)O", "test system": "ATCCBAA41", "setting": "drug-resistant strain, clinical isolate", "MIC": "> 64 µg/mL"}
{"Compound": "Cc1ccc2nc(-c3c(F)cccc3Cl)[nH]c2c1", "assay": "broth dilution", "test system": "ATCC43300 MRSA", "setting": "drug-resistant strain", "MIC": "64 µg/mL"}
{"Compound": "COC(=O)c1cc(-c2cccc(NC(=S)Nc3ccc(C#N)cc3)c2)on1", "assay": "broth dilution", "test system": "ATCC29213", "MIC": "> 64 µg/mL"}
{"Compound": "CCCCCCCC(=O)CP(=O)(O)O", "test system": "ATCC33591 MRSA", "setting": "drug-resistant strain", "MIC": "200 µg/mL"}
{"Compound": "COC(=O)c1cccc(Oc2ccc(NC(=O)Nc3ccc(Cl)c(C(F)(F)F)c3)cc2)c1", "test system": "NCTC8325", "MIC": "0.5 µM"}
{"Compound": "COC(=O)c1cc(-c2cccc(NC(=O)Nc3ccc(F)c(F)c3)c2)on1", "assay": "broth dilution", "test system": "ATCC29213", "MIC": "> 64 µg/mL"}
{"Compound": "CCCCCC/C=C\\CCCCCCCCCc1cc(O)cc(O)c1", "assay": "broth dilution", "test system": "USA300", "setting": "drug-resistant strain", "MIC": "> 64 µg/mL"}
{"Compound": "CCCCCCCCCCCCCCCC(=O)NP(=O)(O)O", "test system": "ATCC33591 MRSA", "setting": "drug-resistant strain", "MIC": "200 µg/mL"}
{"Compound": "CN[C@H](CC(C)C)C(=O)N[C@H]1C(=O)N[C@@H](CC(N)=O)C(=O)N[C@H]2C(=O)N[C@H]3C(=O)N[C@H](C(=O)N[C@H](C(=O)O)c4cc(O)cc(O)c4-c4cc3ccc4O)[C@H](O)c3ccc(c(Cl)c3)Oc3cc2cc(c3O[C@@H]2O[C@H](CO)[C@@H](O)[C@H](O)[C@H]2O[C@H]2C[C@](C)(N)[C@H](O)[C@H](C)O2)Oc2ccc(cc2Cl)[C@H]1O", "assay": "broth dilution", "test system": "25923", "MIC": "0.78 µM"}
{"Compound": "CCOC(=O)c1cc(-c2cccc(NC(=O)Nc3ccc(Cl)c(Cl)c3)c2)on1", "assay": "broth dilution", "test system": "ATCC29213", "MIC": "> 64 µg/mL"}
{"Compound": "CSc1ccc(-c2nc3ccc(C)cc3n2Cc2ccccc2)cc1", "assay": "broth dilution", "test system": "ATCC43300 MRSA", "setting": "drug-resistant strain", "MIC": "256 µg/mL"}
{"Compound": "CCCCCC/C=C\\CCCCCCCCCC(=O)CP(=O)(O)O", "test system": "ATCC33591 MRSA", "setting": "drug-resistant strain", "MIC": "100 µg/mL"}
{"Compound": "Cc1ccccc1-n1c(Cn2ncc3c(N)ncnc32)nc2cccc(C)c2c1=O", "test system": "NCTC8325", "MIC": "> 30 µM"}
{"Compound": "Cc1ccc2nc(-c3ccc(Cl)cc3)n(Cc3ccccc3)c2c1", "assay": "broth dilution", "test system": "ATCC43300 MRSA", "setting": "drug-resistant strain", "MIC": "8 µg/mL"}
{"Compound": "COC(=O)c1cc(-c2cccc(NC(=O)Nc3ccccc3OC)c2)on1", "assay": "broth dilution", "test system": "ATCC29213", "MIC": "> 64 µg/mL"}
{"Compound": "CC1(C)CC[C@]2(C(=O)O)CC[C@]3(C)C(=CC[C@@H]4[C@@]5(C)CC[C@H](O)C(C)(C)[C@@H]5CC[C@]43C)[C@@H]2C1", "test system": "ATCC25904", "MIC": "256 µg/mL"}
{"Compound": "c1cncc(-c2nc3ccccc3[nH]2)c1", "assay": "broth dilution", "test system": "ATCC43300 MRSA", "setting": "drug-resistant strain", "MIC": "256 µg/mL"}
{"Compound": "COC(=O)c1cc(-c2cccc(NC(=S)Nc3ccc(Cl)cc3)c2)on1", "assay": "broth dilution", "test system": "ATCC29213", "MIC": "> 64 µg/mL"}
{"Compound": "CCCCCCC#Cc1cncc(-c2nnc(Sc3ccc([N+](=O)[O-])cc3[N+](=O)[O-])n2C)c1", "test system": "MRSA", "setting": "drug-resistant strain", "MIC": "≥ 20 µg/mL"}
{"Compound": "CCC1C(=NOCc2cc(-c3ccc(Cl)cc3)no2)CC(c2ccccc2)OC1c1ccccc1 (stereo not shown)", "assay": "broth dilution", "test system": "MTCC96", "setting": "24 h", "MIC": "50 µg/mL"}
{"Compound": "Cn1cc(C2=C(c3cn(C4CCN(Cc5ccccn5)CC4)c4ccccc34)C(=O)NC2=O)c2ccccc21", "test system": "NCTC8325", "MIC": "> 30 µM"}
{"Compound": "O=[N+]([O-])c1ccc(-c2nc3cccc(O)c3[nH]2)o1", "assay": "broth dilution", "test system": "ATCC700699 MRSA", "setting": "drug-resistant strain", "MIC": "2 µg/mL"}
{"Compound": "Cc1ccc2[nH]c3c(c2c1)CCCC3NCCc1ccc(Br)cc1 (stereo not shown)", "assay": "broth dilution", "test system": "MRSA USA300", "MIC": "4 µg/mL"}
{"Compound": "CCCC(=O)CP(=O)(O)O", "test system": "ATCC33591 MRSA", "setting": "drug-resistant strain", "MIC": "> 200 µg/mL"}
{"Compound": "C=C(NC(=O)C(=C)NC(=O)c1csc(C2=N[C@@H]3c4csc(n4)[C@H]4NC(=O)c5csc(n5)[C@H]([C@](C)(O)[C@@H](C)O)NC(=O)[C@H]5CSC(=N5)/C(=C/C)NC(=O)[C@H]([C@@H](C)O)NC(=O)c5csc(n5)[C@]3(CC2)NC(=O)[C@H](C)NC(=O)C(=C)NC(=O)[C@H](C)NC(=O)[C@H]([C@@H](C)CC)N[C@@H]2C=Cc3c([C@H](C)O)cc(nc3[C@H]2O)C(=O)O[C@@H]4C)n1)C(N)=O", "test system": "MRSA", "MIC": "0.12 µg/mL"}
{"Compound": "Cc1ccc2nc(-c3ccc(N(C)C)cc3)[nH]c2c1", "assay": "broth dilution", "test system": "ATCC43300 MRSA", "setting": "drug-resistant strain", "MIC": "128 µg/mL"}
{"Compound": "COc1ccc(NC(=O)Nc2ccc(Cl)c(C(F)(F)F)c2)cc1", "test system": "NCTC8325", "MIC": "3 µM"}
{"Compound": "CC[C@H](C)C[C@H](C)CCCCCCCCC(=O)N[C@H]1C[C@@H](O)[C@@H](NCCN)NC(=O)[C@@H]2[C@@H](O)CCN2C(=O)[C@H]([C@H](O)CCN)NC(=O)[C@H]([C@H](O)[C@@H](O)c2ccc(O)cc2)NC(=O)[C@@H]2C[C@@H](O)CN2C(=O)[C@H]([C@@H](C)O)NC1=O", "assay": "broth dilution", "test system": "MB2865", "MIC": "> 128 µg/mL"}
{"Compound": "Cc1ccc2nc(-c3ccco3)[nH]c2c1", "assay": "broth dilution", "test system": "ATCC43300 MRSA", "setting": "drug-resistant strain", "MIC": "256 µg/mL"}
{"Compound": "Cc1ccc2[nH]c3c(c2c1)CCCC3NCCc1ccc(O)cc1 (stereo not shown)", "assay": "broth dilution", "test system": "VISA", "MIC": "16 µg/mL"}
{"Compound": "COc1ccc(-c2nc3ccccc3n2Cc2ccccc2)cc1OC", "assay": "broth dilution", "test system": "ATCC43300 MRSA", "setting": "drug-resistant strain", "MIC": "8 µg/mL"}
{"Compound": "O=C(CCCCc1ccccc1)CP(=O)(O)O", "test system": "ATCC33591 MRSA", "setting": "drug-resistant strain", "MIC": "> 200 µg/mL"}
{"Compound": "COc1ccc(Cc2cnc(N)nc2N)cc1OC", "assay": "broth dilution", "MIC": "~50 µM"}
{"Compound": "COC(=O)c1cc(-c2cccc(NC(=S)Nc3cccc(Br)c3)c2)on1", "assay": "broth dilution", "test system": "ATCC29213", "MIC": "> 64 µg/mL"}
{"Compound": "[H]/N=C(/N)N[C@H]1[C@H](O)[C@@H](O)[C@H](O[C@@H]2O[C@@H](C)[C@](O)(C=O)[C@H]2O[C@@H]2O[C@@H](CO)[C@H](O)[C@@H](O)[C@@H]2NC)[C@@H](N/C(N)=N\\[H])[C@@H]1O", "test system": "USA300", "MIC": "64 µg/mL"}
{"Compound": "COC(=O)c1cc(-c2cccc(NC(=O)Nc3ccc(Cl)c(Cl)c3)c2)on1", "assay": "broth dilution", "test system": "ATCC29213", "MIC": "> 64 µg/mL"}
{"Compound": "COc1cccc(-c2nc3ccc(C)cc3[nH]2)c1", "assay": "broth dilution", "test system": "ATCC43300 MRSA", "setting": "drug-resistant strain", "MIC": "256 µg/mL"}
{"Compound": "CN[C@H](CC(C)C)C(=O)N[C@H]1C(=O)N[C@@H](CC(N)=O)C(=O)N[C@H]2C(=O)N[C@H]3C(=O)N[C@H](C(=O)N[C@H](C(=O)O)c4cc(O)cc(O)c4-c4cc3ccc4O)[C@H](O)c3ccc(c(Cl)c3)Oc3cc2cc(c3O[C@@H]2O[C@H](CO)[C@@H](O)[C@H](O)[C@H]2O[C@H]2C[C@](C)(N)[C@H](O)[C@H](C)O2)Oc2ccc(cc2Cl)[C@H]1O", "assay": "broth dilution", "test system": "ATCC25923", "MIC": "1 µg/mL"}
{"Compound": "CN[C@H](CC(C)C)C(=O)N[C@H]1C(=O)N[C@@H](CC(N)=O)C(=O)N[C@H]2C(=O)N[C@H]3C(=O)N[C@H](C(=O)N[C@H](C(=O)O)c4cc(O)cc(O)c4-c4cc3ccc4O)[C@H](O)c3ccc(c(Cl)c3)Oc3cc2cc(c3O[C@@H]2O[C@H](CO)[C@@H](O)[C@H](O)[C@H]2O[C@H]2C[C@](C)(N)[C@H](O)[C@H](C)O2)Oc2ccc(cc2Cl)[C@H]1O", "test system": "MRSA", "MIC": "8 µg/mL"}
